Measured values published in ChEMBL document CHEMBL2346548, “Design, synthesis, and structure-activity relationship studies of tryptanthrins as antitubercular agents” (J Nat Prod, 2013).
Converted amounts (≈) assume the structure as drawn.

What was measured:
[1] = test system: Mycobacterium tuberculosis; test: Antitubercular activity against Mycobacterium tuberculosis H37Rv incubated at 37 degC for 7 days by microplate alamar blue assay; type: functional; settings: for MIC: Mycobacterium tuberculosis, H37Rv, 168 h
Outline: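 Mtb H37Rv was grown in 7H9 broth with glycerol, Casitone, 10% OADC and 0.05% Tween 80 to OD600 0.4. Compounds were 2-fold serially diluted from DMSO stocks in 7H9, and wells were inoculated at 2 × 10⁵ CFU/mL. After 7 days at 37 °C, Alamar Blue was added and read after a further 24 h. MIC was the lowest concentration preventing the blue-to-pink change.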

[2] = test system: Mycobacterium tuberculosis; test: Antitubercular activity against non-replicating Mycobacterium tuberculosis H37Rv incubated for 10 days by LORA method; type: functional; settings: 240 h
Outline: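 H37Rv carrying pFCA-luxAB was adapted to low oxygen by gradual self-depletion in a sealed, slowly stirred flask. It was then exposed to compounds for 10 days under anaerobic conditions. Cultures recovered for 28 h in ambient oxygen before n-decanal substrate was added and luminescence read. MIC was the lowest concentration giving a 90% reduction in luminescence versus untreated controls.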

[3] = test system: Vero; test: Cytotoxicity against african green monkey Vero cells; type: cell-based, Chlorocebus sabaeus; settings: Chlorocebus sabaeus, Vero; read-out: IC50
[4] = target: CYP3A4 (Homo sapiens, UniProt P08684); test: Inhibition of human recombinant CYP3A4 at 10 uM incubated for 30 mins at 37 degC using 7-benzyloxy-4-(trifluoromethyl)coumarin substrate; type: ADME; settings: recombinant CYP3A4, probe 7-benzyloxy-4-(trifluoromethyl)coumarin
Chain of CYP3A4 (P08684 whole entry): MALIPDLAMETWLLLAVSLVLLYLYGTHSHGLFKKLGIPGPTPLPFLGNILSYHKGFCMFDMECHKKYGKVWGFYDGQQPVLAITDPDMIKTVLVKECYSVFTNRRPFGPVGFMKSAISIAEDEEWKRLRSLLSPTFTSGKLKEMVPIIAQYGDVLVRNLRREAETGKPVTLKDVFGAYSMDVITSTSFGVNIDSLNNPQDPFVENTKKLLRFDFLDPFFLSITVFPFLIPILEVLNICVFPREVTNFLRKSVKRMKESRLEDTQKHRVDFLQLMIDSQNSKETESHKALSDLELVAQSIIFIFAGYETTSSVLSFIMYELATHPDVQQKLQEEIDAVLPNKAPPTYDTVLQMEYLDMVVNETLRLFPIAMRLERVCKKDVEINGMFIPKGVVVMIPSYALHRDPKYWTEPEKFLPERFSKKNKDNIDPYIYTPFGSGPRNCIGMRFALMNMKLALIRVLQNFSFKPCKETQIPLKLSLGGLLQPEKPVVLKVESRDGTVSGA

[5] = Metabolic stability in human liver microsomes assessed as parent compound remaining at 1 uM incubated for 1 hr by HPLC-MS/MS method; type: ADME, Microsome; settings: read-out: Stability
Outline: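 Pooled mixed-gender human liver microsomes (0.3 mg/mL protein), 1 μM compound with NADP-regenerating system in phosphate buffer pH 7.4, 1 h at 37 °C; parent measured at start and end by HPLC-MS/MS; duplicate means.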

[6] = Solubility in simulated gastric fluid at pH 1.5 by HPLC method; type: physicochemical
Outline: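 Compound at 200 μM final in 2% DMSO in simulated gastric fluid, shaken 24 h at room temperature; HPLC-photodiode array detection at 230 nm; duplicate means.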

[7] = test system: Mycobacterium tuberculosis; test: Antitubercular activity against Mycobacterium tuberculosis H37Rv incubated at 37 degC for 14 days in presence of 40% human serum by microplate alamar blue assay; type: functional; settings: 336 h
Outline: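 This is the MABA run in 7H9 broth containing 40% human serum. Compounds were 2-fold serially diluted, and wells were inoculated with H37Rv at 2 × 10⁵ CFU/mL. Incubation was at 37 °C for 14 days, then Alamar Blue was added. MIC was the lowest concentration preventing the blue-to-pink colour change.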

[8] = Solubility in simulated intestinal fluid at pH 7.6 by HPLC method; type: physicochemical
Outline: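 Simulated intestinal fluid medium; each analogue 200 μM final in 2% DMSO, shaken 24 h at room temperature, then HPLC with photodiode array read at 230 nm; duplicate, means given.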

[9] = Distribution coefficient, log D of the compound between n-octanol and PBS buffer at pH 7.4 incubated for 1 hr by shake flask method; type: physicochemical
Outline: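 Partition between n-octanol and PBS pH 7.4 after 1 h shaking at room temperature; phases analysed by HPLC with photodiode detection; logD = log10 of organic/aqueous amount.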

[10] = target: CYP2C9 (Homo sapiens, UniProt P11712); test: Inhibition of human recombinant CYP2C9 at 10 uM incubated for 80 mins at 37 degC using 7-methoxy-4-trifluoromethylcoumarin substrate; type: ADME; settings: recombinant CYP2C9, probe 7-methoxy-4-trifluoromethylcoumarin
Chain of CYP2C9 (P11712 whole entry): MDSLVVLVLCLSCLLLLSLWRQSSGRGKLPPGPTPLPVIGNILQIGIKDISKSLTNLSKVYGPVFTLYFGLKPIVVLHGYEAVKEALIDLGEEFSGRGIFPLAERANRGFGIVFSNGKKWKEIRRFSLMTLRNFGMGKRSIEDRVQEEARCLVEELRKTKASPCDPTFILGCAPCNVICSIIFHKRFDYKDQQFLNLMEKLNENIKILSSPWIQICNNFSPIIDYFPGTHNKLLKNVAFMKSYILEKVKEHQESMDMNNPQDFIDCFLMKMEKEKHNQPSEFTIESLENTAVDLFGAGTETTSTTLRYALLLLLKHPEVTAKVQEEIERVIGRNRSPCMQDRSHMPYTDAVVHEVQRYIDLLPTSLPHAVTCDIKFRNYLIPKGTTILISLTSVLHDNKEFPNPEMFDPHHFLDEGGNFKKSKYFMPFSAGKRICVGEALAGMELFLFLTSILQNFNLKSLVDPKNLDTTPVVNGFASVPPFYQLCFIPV

[11] = Half life in female rat at 56 mg/kg, po; type: ADME, organism-based; set-up: dose 56 mg/kg, route oral; settings: in vivo
[12] = Aqueous solubility in PBS buffer at pH 7.4 by HPLC method; type: physicochemical
Outline: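 Compound at 200 μM final in 2% DMSO in PBS pH 7.4, shaken 24 h at room temperature; quantified by HPLC with photodiode array detection at 230 nm; duplicate, mean reported.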

[13] = Protein binding in human plasma at 10 uM incubated for 8 hrs at 37 degC by equilibrium dialysis method; type: ADME, cell-free; settings: read-out: PPB (converted)
Outline: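 Equilibrium dialysis: 10 μM compound in 1% DMSO in human plasma vs 0.05 M phosphate buffer pH 7.5 across 12–14 K cutoff membrane, at least 8 h at 37 °C; HPLC-photodiode detection at 230 nm; duplicate means.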

[14] = Efflux ratio in human Caco2 cells incubated for 1 hr at 37 degC by HPLC-MS/MS method; type: ADME, cell-based; settings: Caco-2
[15] = Permeability across basolateral to apical side in human Caco2 cells incubated for 1 hr at 37 degC by HPLC-MS/MS method; type: ADME, cell-based; settings: Caco-2
[16] = target: CYP2C19 (Homo sapiens, UniProt P33261); test: Inhibition of human recombinant CYP2C19 at 10 uM incubated for 60 mins at 37 degC using 3-cyano-7-ethoxycoumarin substrate; type: ADME; settings: recombinant CYP2C19, probe 3-cyano-7-ethoxycoumarin
Chain of CYP2C19 (P33261 whole entry): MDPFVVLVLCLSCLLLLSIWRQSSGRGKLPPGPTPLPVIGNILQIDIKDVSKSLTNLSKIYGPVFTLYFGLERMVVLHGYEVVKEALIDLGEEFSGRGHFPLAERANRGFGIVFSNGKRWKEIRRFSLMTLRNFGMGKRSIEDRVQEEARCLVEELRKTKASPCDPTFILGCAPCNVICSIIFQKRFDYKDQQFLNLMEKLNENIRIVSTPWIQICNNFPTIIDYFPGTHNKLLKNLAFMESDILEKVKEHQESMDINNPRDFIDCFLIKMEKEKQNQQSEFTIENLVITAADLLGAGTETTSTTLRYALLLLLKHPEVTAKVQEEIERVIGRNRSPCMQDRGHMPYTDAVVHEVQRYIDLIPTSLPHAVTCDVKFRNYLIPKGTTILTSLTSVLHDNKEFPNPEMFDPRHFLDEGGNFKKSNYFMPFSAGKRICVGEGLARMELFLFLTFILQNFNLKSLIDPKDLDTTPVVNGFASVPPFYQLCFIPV

[17] = Half life in male rat at 56 mg/kg, po; type: ADME, organism-based; set-up: dose 56 mg/kg, route oral; settings: in vivo
[18] = Permeability across apical to basolateral side in human Caco2 cells incubated for 1 hr at 37 degC by HPLC-MS/MS method; type: ADME, cell-based; settings: Caco-2
Outline: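 TC7 (Caco-2 subclone) monolayer; 10 μM compound in 1% DMSO in HBSS-MES pH 6.5 on apical donor side, basolateral receiver pH 7.4; shaken 1 h at 37 °C; receiver sampled, HPLC-MS/MS; duplicate means.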

[19] = PBS buffer, read-out: solubility

| SMILES | MIC [1] | MIC90 [2] | IC50 [3] | inhibition at 0.5 h, 10 µM [4] | remaining at 1 h, 1 µM [5] | solubility [6] | MIC [7] | solubility [8] | MBC90 [1] | logD at 1 h [9] | inhibition at 80 min, 10 µM [10] | half-life [11] | solubility ([12]; buffer) | fraction unbound at 8 h, 10 µM [13] | efflux ratio at 1 h [14] | Papp B→A at 1 h [15] | inhibition at 1 h, 10 µM [16] | half-life [17] | Papp A→B at 1 h [18] | solubility [12, 19] |
| --- | --- | --- | --- | --- | --- | --- | --- | --- | --- | --- | --- | --- | --- | --- | --- | --- | --- | --- | --- | --- |
| O=C1C2=Nc3ccncc3CN2c2ccc(OC(F)(F)F)cc21 | 2 µg/mL (≈ 6.26 µM) | 9 µg/mL (≈ 28.2 µM) | 5.2 µg/mL (≈ 16.3 µM) |  |  |  |  |  |  |  |  |  |  |  |  |  |  |  |  |  |
| O=C1c2ccccc2-n2c1nc1ccccc1c2=O [TRYPTANTHRIN] | 1 µg/mL (≈ 4.03 µM) |  | > 8 µg/mL | 12% | 15% | 11.7 µM (≈ 2.9 µg/mL) | 1 µg/mL | 12.9 µM (≈ 3.2 µg/mL) | 1 µg/mL (≈ 4.03 µM) | 2.29 | 25% | 4.35 h | 5.4 µM (≈ 1.34 µg/mL) | 0.041 | > 1 | 22.5 ×10⁻⁶ cm/s | 9% | 5.6 h | 60.1 ×10⁻⁶ cm/s |  |
| O=C1c2cc(OC(F)(F)F)ccc2-n2c1nc1cnccc1c2=O | 0.125 µg/mL (≈ 0.375 µM) | 1.5 µg/mL (≈ 4.5 µM) | 5.4 µg/mL (≈ 16.2 µM) |  |  |  | 0.25 µg/mL |  |  |  |  |  |  |  |  |  |  |  |  |  |
| O=C1c2cc(OC(F)(F)F)ccc2-n2c1nc1ccncc1c2=O | 0.063 µg/mL (≈ 0.189 µM) | 0.64 µg/mL (≈ 1.92 µM) | 5.7 µg/mL (≈ 17.1 µM) |  |  |  | 0.5 µg/mL |  | 0.125 µg/mL (≈ 0.375 µM) |  |  |  |  |  |  |  |  |  |  |  |
| O=C1c2cc(OC(F)(F)F)ccc2-n2c1nc1ncccc1c2=O | 0.25 µg/mL (≈ 0.75 µM) | 2.5 µg/mL (≈ 7.5 µM) | 7.6 µg/mL (≈ 22.8 µM) |  |  |  | 0.5 µg/mL |  |  |  |  |  |  |  |  |  |  |  |  |  |
| O=C1c2cc(Cl)ccc2-n2c1nc1cc(F)ccc1c2=O | 0.5 µg/mL (≈ 1.66 µM) | > 50 µg/mL | > 50 µg/mL |  | 91% | 2.5 µM (≈ 0.752 µg/mL) | 0.5 µg/mL | 10.3 µM (≈ 3.1 µg/mL) | 0.25 µg/mL (≈ 0.831 µM) |  |  |  |  |  | > 1 | 12.7 ×10⁻⁶ cm/s |  |  | 28.5 ×10⁻⁶ cm/s | 1.1 µM (≈ 0.331 µg/mL) |
| O=C1c2cc(Cl)ccc2-n2c1nc1ccccc1c2=O | 0.125 µg/mL (≈ 0.442 µM) | > 50 µg/mL | > 50 µg/mL | 10% |  | 26.8 µM (≈ 7.58 µg/mL) | 0.25 µg/mL | 16.7 µM (≈ 4.72 µg/mL) | 0.125 µg/mL (≈ 0.442 µM) | 2.76 | 38% |  |  |  |  |  | 13% |  |  | 3.3 µM (≈ 0.933 µg/mL) |
| O=C1c2cc(Cl)ccc2-n2c1nc1ncccc1c2=O | 0.125 µg/mL (≈ 0.441 µM) | 1.4 µg/mL (≈ 4.94 µM) | 5.4 µg/mL (≈ 19 µM) | 62% | 96% | 6 µM (≈ 1.7 µg/mL) | 0.125 µg/mL | 18.9 µM (≈ 5.36 µg/mL) | 0.25 µg/mL (≈ 0.881 µM) | 1.77 | 54% |  |  | 0.051 | > 1 | 44 ×10⁻⁶ cm/s | 67% |  | 73.8 ×10⁻⁶ cm/s | 8 µM (≈ 2.27 µg/mL) |
| O=C1c2cc(Cl)ccc2-n2c1nc1ccncc1c2=O | 0.25 µg/mL (≈ 0.881 µM) | 0.68 µg/mL (≈ 2.4 µM) | 8.5 µg/mL (≈ 30 µM) |  |  |  | 0.25 µg/mL |  |  |  |  |  |  |  |  |  |  |  |  |  |
| O=C1c2cc(F)ccc2-n2c1nc1ccccc1c2=O | 0.125 µg/mL (≈ 0.47 µM) | > 50 µg/mL | > 50 µg/mL |  | 46% | 8.5 µM (≈ 2.26 µg/mL) | 0.5 µg/mL | 18.8 µM (≈ 5.01 µg/mL) |  |  |  |  |  |  | > 1 | 29.9 ×10⁻⁶ cm/s |  |  | 66.6 ×10⁻⁶ cm/s | 4.9 µM (≈ 1.3 µg/mL) |
| O=C1c2ccccc2-n2c1nc1ncccc1c2=O | 4 µg/mL (≈ 16 µM) | 23 µg/mL (≈ 92.3 µM) | 24 µg/mL (≈ 96.3 µM) |  |  |  | 8 µg/mL |  |  |  |  |  |  |  |  |  |  |  |  |  |
| O=C1c2ccccc2-n2c1nc1ccncc1c2=O | 0.5 µg/mL (≈ 2.01 µM) | 1.6 µg/mL (≈ 6.42 µM) | 5.3 µg/mL (≈ 21.3 µM) |  |  |  | 0.25 µg/mL |  |  |  |  |  |  |  |  |  |  |  |  |  |
